In ChEMBL document CHEMBL1137337, “Design, synthesis, and biological evaluation of new cyclic melanotropin peptide analogues selective for the human melanocortin-4 receptor” (J Med Chem, 2006):
The source made the active and inactive calls. The rule behind the calls is not given here.

Assays:
[1] = target: T1, Melanocyte-stimulating hormone receptor (Homo sapiens, UniProt Q01726); experiment: Displacement of [125I]NDP-alphaMSH from human MC1 receptor expressed in HEK293 cells; type: cell-based
Outline: (§1)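 Whole-cell competition used transfected HEK293 cells seeded 48 h ahead at 100 000 cells/well. Binding buffer was MEM with 25 mM HEPES pH 7.4, 0.2% BSA, 1 mM 1,10-phenanthroline, leupeptin and bacitracin. Radioactivity was gamma-counted, and IC50 was obtained by nonlinear least-squares fit.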

Melanocortin receptor 3 [2] = target: T2, Melanocortin receptor 3 (Homo sapiens, UniProt P41968); experiment: Displacement of [125I]NDP-alphaMSH from human MC3 receptor expressed in HEK293 cells; type: cell-based; outline: as §1
T2 sequence (P41968 whole entry): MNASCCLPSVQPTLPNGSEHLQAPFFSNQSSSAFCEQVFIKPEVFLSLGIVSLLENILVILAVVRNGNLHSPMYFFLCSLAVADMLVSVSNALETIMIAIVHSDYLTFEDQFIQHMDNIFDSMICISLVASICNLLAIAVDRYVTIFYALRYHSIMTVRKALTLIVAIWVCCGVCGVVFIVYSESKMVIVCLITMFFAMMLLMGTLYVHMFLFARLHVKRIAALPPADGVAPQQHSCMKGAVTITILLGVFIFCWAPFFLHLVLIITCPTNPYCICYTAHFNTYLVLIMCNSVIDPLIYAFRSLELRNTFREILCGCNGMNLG

Melanocortin receptor 4 [3] = target: T3, Melanocortin receptor 4 (Homo sapiens, UniProt P32245); experiment: Displacement of [125I]NDP-alphaMSH from human MC4 receptor expressed in HEK293 cells; type: cell-based; outline: as §1
T3 sequence (P32245 whole entry): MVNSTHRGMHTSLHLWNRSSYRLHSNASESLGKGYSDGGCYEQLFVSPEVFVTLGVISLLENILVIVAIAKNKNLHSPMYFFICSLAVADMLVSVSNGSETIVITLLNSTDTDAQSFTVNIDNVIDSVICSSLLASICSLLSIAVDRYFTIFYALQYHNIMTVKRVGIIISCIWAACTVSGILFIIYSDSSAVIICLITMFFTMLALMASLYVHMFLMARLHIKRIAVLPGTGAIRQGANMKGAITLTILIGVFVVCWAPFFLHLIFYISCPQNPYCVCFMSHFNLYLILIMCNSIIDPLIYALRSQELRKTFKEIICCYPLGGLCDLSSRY

Melanocortin receptor 4 [4] = target: T3, Melanocortin receptor 4; experiment: Activity at hMC4R transfected in HEK293 cells assessed as intracellular cAMP accumulation; type: functional, cell-based
Outline: (§2)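 HEK293 cells stably carrying the human MC receptor were seeded 48 h ahead at 50 000 cells/well. They were preincubated 1 min at 37 °C in EBSS with IBMX, then exposed to peptide at 10⁻¹⁰ to 10⁻⁵ M for 3 min at 37 °C. Ice-cold Tris/EDTA stopped the reaction, and lysates were boiled 15 min. Total cAMP was measured by competitive binding kit, and EC50 was obtained by nonlinear least-squares fit.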

Melanocortin receptor 3 [5] = target: T2, Melanocortin receptor 3; experiment: Activity at hMC3R transfected in HEK293 cells assessed as intracellular cAMP accumulation; type: functional, cell-based; outline: as §2
[6] = target: T1, Melanocyte-stimulating hormone receptor; experiment: Displacement of [125I]NDP-alphaMSH from human MC1 receptor expressed in HEK293 cells relative to MT2; type: cell-based
Outline: (§3)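 Binding efficiency was measured in the whole-cell [¹²⁵I]NDP-α-MSH competition assay on receptor-transfected HEK293 cells (30 min, 37 °C). It is expressed as the peptide's maximal percentage specific binding relative to MTII agonist binding, with peptides tested at 10⁻¹⁰ to 10⁻⁵ M.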
Target sequence in this assay (Q01726 whole entry, looked up): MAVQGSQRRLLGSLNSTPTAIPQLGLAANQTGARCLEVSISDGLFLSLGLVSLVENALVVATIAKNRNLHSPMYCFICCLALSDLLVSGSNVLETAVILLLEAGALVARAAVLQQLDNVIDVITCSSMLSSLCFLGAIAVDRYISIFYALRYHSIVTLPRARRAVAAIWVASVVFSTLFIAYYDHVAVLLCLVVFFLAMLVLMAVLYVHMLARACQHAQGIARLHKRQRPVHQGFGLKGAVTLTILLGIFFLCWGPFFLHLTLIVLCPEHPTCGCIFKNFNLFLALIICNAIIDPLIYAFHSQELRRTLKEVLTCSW

Melanocortin receptor 4 [7] = target: T3, Melanocortin receptor 4; experiment: Activity at hMC4R transfected in HEK293 cells assessed as intracellular cAMP accumulation relative to MT2; type: functional, cell-based; design: concentration or dose not given beside the values
[8] = target: T1, Melanocyte-stimulating hormone receptor; experiment: Activity at hMC1R transfected in HEK293 cells assessed as intracellular cAMP accumulation relative to MT2; type: functional, cell-based; design: concentration or dose not given beside the values
Target sequence in this assay (Q01726 whole entry, looked up): as above

Melanocortin receptor 3 [9] = target: T2, Melanocortin receptor 3; experiment: Activity at hMC3R transfected in HEK293 cells assessed as intracellular cAMP accumulation relative to MT2; type: functional, cell-based; design: concentration or dose not given beside the values
Melanocortin receptor 4 [10] = target: T3, Melanocortin receptor 4; experiment: Displacement of [125I]NDP-alphaMSH from human MC4 receptor expressed in HEK293 cells relative to MT2; type: cell-based; outline: as §3
Melanocortin receptor 5 [11] = target: T4, Melanocortin receptor 5 (Homo sapiens, UniProt P33032); experiment: Displacement of [125I]NDP-alphaMSH from human MC5 receptor expressed in HEK293 cells relative to MT2; type: cell-based; outline: as §3
T4 sequence (P33032 whole entry): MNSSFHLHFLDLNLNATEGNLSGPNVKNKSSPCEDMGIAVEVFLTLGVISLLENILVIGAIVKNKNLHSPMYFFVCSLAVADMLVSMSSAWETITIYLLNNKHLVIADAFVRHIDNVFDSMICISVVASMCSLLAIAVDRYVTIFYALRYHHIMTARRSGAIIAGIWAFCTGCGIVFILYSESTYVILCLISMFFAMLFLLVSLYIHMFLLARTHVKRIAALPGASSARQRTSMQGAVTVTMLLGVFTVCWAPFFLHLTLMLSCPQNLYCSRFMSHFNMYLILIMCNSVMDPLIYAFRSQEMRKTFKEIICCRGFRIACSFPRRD

Melanocortin receptor 5 [12] = target: T4, Melanocortin receptor 5; experiment: Displacement of [125I]NDP-alphaMSH from human MC5 receptor expressed in HEK293 cells; type: cell-based; outline: as §1
Melanocortin receptor 5 [13] = target: T4, Melanocortin receptor 5; experiment: Activity at hMC5R transfected in HEK293 cells assessed as intracellular cAMP accumulation; type: functional, cell-based; outline: as §2
Melanocortin receptor 5 [14] = target: T4, Melanocortin receptor 5; experiment: Activity at hMC5R transfected in HEK293 cells assessed as intracellular cAMP accumulation relative to MT2; type: functional, cell-based
Melanocortin receptor 3 [15] = target: T2, Melanocortin receptor 3; experiment: Displacement of [125I]NDP-alphaMSH from human MC3 receptor expressed in HEK293 cells relative to MT2; type: cell-based; outline: as §3

`CC(=O)N[C@H]1CCC(=O)NCC[C@@H](C(=O)N[C@@H](Cc2c[nH]c3ccccc23)C(N)=O)N(CCCCN=C(N)N)C(=O)[C@@H](Cc2ccccc2)NC(=O)[C@H](Cc2cnc[nH]2)NC1=O` was tested, and the IC50 [1] was > 1000 nM and the IC50 (Melanocortin receptor 3 [2]) was > 1000 nM.
With `CC(=O)N[C@H]1CSSC[C@@H](C(=O)N(CCCCN=C(N)N)[C@@H](Cc2c[nH]c3ccccc23)C(N)=O)NC(=O)[C@@H](Cc2ccccc2)NC(=O)[C@H](Cc2cnc[nH]2)NC1=O` the IC50 [1] was > 1000 nM, the IC50 (Melanocortin receptor 4 [3]) was 4.1 nM and the IC50 (Melanocortin receptor 3 [2]) was > 1000 nM. The EC50 (Melanocortin receptor 4 [4]) was > 1000 nM.
For `CC(=O)N[C@H]1CSSC[C@@H](C(=O)N(CCCCN=C(N)N)[C@H](Cc2c[nH]c3ccccc23)C(N)=O)NC(=O)[C@@H](Cc2ccccc2)NC(=O)[C@H](Cc2c[nH]cn2)NC1=O`, the Activity (Melanocortin receptor 3 [5]) was “inactive”, the Activity [6] was 0% and the Activity [1] was “inactive”. The Activity (Melanocortin receptor 4 [7]) was 19%, the Activity [8] was 0% and the Activity (Melanocortin receptor 3 [9]) was 0%. For the same molecule, the Activity (Melanocortin receptor 4 [10]) was 50%, the Activity (Melanocortin receptor 5 [11]) was 0% and the Activity (Melanocortin receptor 5 [12]) was “inactive”. The Activity (Melanocortin receptor 5 [13]) was “inactive”, the Activity (Melanocortin receptor 5 [14]) was 0% and the Activity (Melanocortin receptor 3 [15]) was < 10%.
`CC(=O)N[C@H]1CSSC[C@@H](C(=O)N(CCCCN=C(N)N)[C@H](Cc2c[nH]c3ccccc23)C(N)=O)NC(=O)[C@@H](Cc2ccccc2)NC(=O)[C@H](Cc2cnc[nH]2)NC1=O` was tested, and the IC50 (Melanocortin receptor 4 [3]) was 0.7 nM, the IC50 (Melanocortin receptor 3 [2]) was > 1000 nM and the EC50 (Melanocortin receptor 4 [4]) was > 1000 nM.
In the case of `CC(=O)N[C@H]1CCC(=O)NCCC(C(=O)N[C@@H](Cc2c[nH]c3ccccc23)C(N)=O)N(CCCCN=C(N)N)C(=O)[C@@H](Cc2ccccc2)NC(=O)[C@H](Cc2c[nH]cn2)NC1=O` (stereo not given in full), the Activity (Melanocortin receptor 3 [5]) is reported as “inactive”, the Activity [6] is reported as < 10% and the Activity (Melanocortin receptor 4 [3]) is reported as “inactive”. For the same molecule, the Activity (Melanocortin receptor 4 [7]) was 0%, the Activity [8] was 0% and the Activity (Melanocortin receptor 3 [9]) was 0%. For the same molecule, the Activity (Melanocortin receptor 4 [10]) was 0%, the Activity (Melanocortin receptor 5 [11]) was 0% and the Activity (Melanocortin receptor 5 [12]) was “inactive”. For the same molecule, the Activity (Melanocortin receptor 5 [13]) was “inactive”, the Activity (Melanocortin receptor 4 [4]) was “inactive” and the Activity (Melanocortin receptor 5 [14]) was 0%. For the same molecule, the Activity (Melanocortin receptor 3 [15]) was 50%.
For `CC(=O)N[C@H]1CCC(=O)NCCC[C@@H](C(=O)N[C@@H](Cc2c[nH]c3ccccc23)C(N)=O)N(CCCCN=C(N)N)C(=O)[C@@H](Cc2ccc3ccccc3c2)NC(=O)[C@H](Cc2c[nH]cn2)NC1=O`, the Activity (Melanocortin receptor 3 [5]) was “inactive”, the Activity [6] was < 10% and the IC50 [1] was > 10000 nM. The Activity (Melanocortin receptor 4 [3]) was “inactive”, the Activity (Melanocortin receptor 4 [7]) was 0% and the Activity [8] was 0%. For the same molecule, the IC50 (Melanocortin receptor 3 [2]) was > 1000 nM, the Activity (Melanocortin receptor 3 [9]) was 0% and the Activity (Melanocortin receptor 4 [10]) was 0%. For the same molecule, the Activity (Melanocortin receptor 5 [11]) was 0%, the Activity (Melanocortin receptor 5 [12]) was “inactive” and the Activity (Melanocortin receptor 5 [13]) was “inactive”. The Activity (Melanocortin receptor 4 [4]) was “inactive”, the Activity (Melanocortin receptor 5 [14]) was 0% and the Activity (Melanocortin receptor 3 [15]) was 50%.
For `CC(=O)N[C@H]1CSSC[C@@H](C(=O)N[C@@H](Cc2c[nH]c3ccccc23)C(N)=O)N(CCCCN=C(N)N)C(=O)[C@@H](Cc2ccccc2)NC(=O)[C@H](Cc2cnc[nH]2)NC1=O`, the IC50 (Melanocortin receptor 4 [3]) was 1.8 nM.
In the case of `CC(=O)N[C@H]1CSSC[C@@H](C(=O)N(CCCCN=C(N)N)C(Cc2c[nH]c3ccccc23)C(N)=O)NC(=O)[C@@H](Cc2ccc3ccccc3c2)NC(=O)[C@H](Cc2c[nH]cn2)NC1=O` (stereo in doubt), the Activity (Melanocortin receptor 3 [5]) is reported as “inactive”, the Activity [6] is reported as < 10% and the IC50 [1] is reported as > 1000 nM. The Activity (Melanocortin receptor 4 [3]) was “inactive”, the Activity (Melanocortin receptor 4 [7]) was 0% and the Activity [8] was 0%. The Activity (Melanocortin receptor 3 [2]) was “inactive”, the Activity (Melanocortin receptor 3 [9]) was 0% and the Activity (Melanocortin receptor 4 [10]) was 0%. For the same molecule, the Activity (Melanocortin receptor 5 [11]) was < 10%, the IC50 (Melanocortin receptor 5 [12]) was 209 nM and the Activity (Melanocortin receptor 5 [13]) was “inactive”. The Activity (Melanocortin receptor 4 [4]) was “inactive”, the Activity (Melanocortin receptor 5 [14]) was 0% and the Activity (Melanocortin receptor 3 [15]) was 0%.
With `CC(=O)N[C@H]1CSSC[C@@H](C(=O)N(CCCCN=C(N)N)[C@@H](Cc2c[nH]c3ccccc23)C(N)=O)NC(=O)[C@@H](Cc2ccccc2)NC(=O)[C@H](Cc2c[nH]cn2)NC1=O` the Activity (Melanocortin receptor 3 [5]) was “inactive”, the Activity [6] was < 10% and the Activity (Melanocortin receptor 4 [7]) was 18%. The Activity [8] was 0%, the Activity (Melanocortin receptor 3 [9]) was 0% and the Activity (Melanocortin receptor 4 [10]) was 50%. The Activity (Melanocortin receptor 5 [11]) was 0%, the Activity (Melanocortin receptor 5 [12]) was “inactive” and the Activity (Melanocortin receptor 5 [13]) was “inactive”. It also gave an Activity (Melanocortin receptor 5 [14]) of 0% and an Activity (Melanocortin receptor 3 [15]) of 50%.
In the case of `CC(=O)N[C@H]1CSSC[C@@H](C(=O)N[C@@H](Cc2c[nH]c3ccccc23)C(N)=O)N(CCCCN=C(N)N)C(=O)[C@@H](Cc2ccccc2)NC(=O)[C@H](Cc2c[nH]cn2)NC1=O`, the Activity (Melanocortin receptor 3 [5]) is reported as “inactive”, the Activity [6] is reported as 0% and the Activity [1] is reported as “inactive”. The Activity (Melanocortin receptor 4 [7]) was 0%, the Activity [8] was 0% and the Activity (Melanocortin receptor 3 [2]) was “inactive”. It also gave an Activity (Melanocortin receptor 3 [9]) of 0%, an Activity (Melanocortin receptor 4 [10]) of 50% and an Activity (Melanocortin receptor 5 [11]) of 0%. For the same molecule, the Activity (Melanocortin receptor 5 [12]) was “inactive”, the Activity (Melanocortin receptor 5 [13]) was “inactive” and the Activity (Melanocortin receptor 4 [4]) was “inactive”. For the same molecule, the Activity (Melanocortin receptor 5 [14]) was 0% and the Activity (Melanocortin receptor 3 [15]) was 0%.
`CC(=O)N[C@H]1CCC(=O)NCCC[C@@H](C(=O)N[C@@H](Cc2c[nH]c3ccccc23)C(N)=O)N(CCCCN=C(N)N)C(=O)[C@@H](Cc2ccccc2)NC(=O)[C@H](Cc2c[nH]cn2)NC1=O` was tested, and the Activity (Melanocortin receptor 3 [5]) was “inactive”, the Activity [6] was < 10% and the IC50 [1] was 750 nM. For the same molecule, the IC50 (Melanocortin receptor 4 [3]) was 101 nM, the Activity (Melanocortin receptor 4 [7]) was < 10% and the Activity [8] was 0%. For the same molecule, the IC50 (Melanocortin receptor 3 [2]) was > 1000 nM, the Activity (Melanocortin receptor 3 [9]) was 0% and the Activity (Melanocortin receptor 4 [10]) was 50%. For the same molecule, the Activity (Melanocortin receptor 5 [11]) was 0%, the Activity (Melanocortin receptor 5 [12]) was “inactive” and the Activity (Melanocortin receptor 5 [13]) was “inactive”. The EC50 (Melanocortin receptor 4 [4]) was > 1000 nM, the Activity (Melanocortin receptor 5 [14]) was 0% and the Activity (Melanocortin receptor 3 [15]) was 50%.
`CC(=O)N[C@H]1CSSC[C@H](C(=O)N[C@@H](Cc2c[nH]c3ccccc23)C(N)=O)N(CCCCN=C(N)N)C(=O)[C@@H](Cc2ccccc2)NC(=O)[C@H](Cc2c[nH]cn2)NC1=O` was tested, and the Activity (Melanocortin receptor 3 [5]) was “inactive”, the Activity [6] was < 10% and the IC50 [1] was 1000 nM. For the same molecule, the Activity (Melanocortin receptor 4 [3]) was “inactive”, the Activity (Melanocortin receptor 4 [7]) was 0% and the Activity [8] was 0%. The Activity (Melanocortin receptor 3 [2]) was “inactive”, the Activity (Melanocortin receptor 3 [9]) was 0% and the Activity (Melanocortin receptor 4 [10]) was 0%. For the same molecule, the Activity (Melanocortin receptor 5 [11]) was 0%, the Activity (Melanocortin receptor 5 [12]) was “inactive” and the Activity (Melanocortin receptor 5 [13]) was “inactive”. For the same molecule, the Activity (Melanocortin receptor 4 [4]) was “inactive”, the Activity (Melanocortin receptor 5 [14]) was 0% and the Activity (Melanocortin receptor 3 [15]) was 0%.
